Screening results deposited in PubChem BioAssay by several laboratories.
TDP2 inh: TDP2 (human) inhibition, absorbance primary screen; inhibition, % at 12.8 µM; 370,000 compounds, 0.34% hits; AID 720702; recombinant TDP2, T5PNP hydrolysis, p-nitrophenol absorbance 415 nm;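 active means inhibition above the mean of all tested compounds plus 3 SD, set per campaign, cut at about 25% in these data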;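 further: 0% = DMSO with enzyme and 100% = buffer with substrate but no TDP2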
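System: recombinant human TDP2 / Amount: 120 nM TDP2 per well / Also added: 5 mM T5PNP chromogenic substrate / Doses: 12.8 µM single point, 1% DMSO / Incubation: 2 h at 37 °C / Detection: p-Nitrophenol epi absorbance / Evaluation: % inhibition relative to enzyme-containing and enzyme-free wells / Repeats: singlicate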
Fh CTSL1 inh: blocks F. hepatica cathepsin L1 in PFM18AAP counter-screen; 300,000 compounds, 0.49% hits; inhibition, % at 5.96 µM; recombinant F. hepatica cathepsin L1, Z-Leu-Arg-MCA fluorescence;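 active means inhibition above the mean of all tested compounds plus 3 SD, set per screening campaign, cut at about 17% in these data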;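 further: 0% = plate median of test compound wells and 100% = 1 µM Z-Phe-Ala-diazomethylketone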
PAD4 FP inh: PAD4 (human) enzyme inhibition | 330,000 compounds, 0.41% hits | recombinant PAD4, RCA probe fluorescence polarization | inhibition, % at 6.36 µM | AID 485272 | Q9UM07;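 active means percent inhibition above a cutoff equal to the mean of all tested compounds plus 3 SD, cut at about 15% in these data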;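 further: 0% = PAD4 with RCA probe and DMSO and 100% = probe without PAD4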
Target sequence (Q9UM07 whole entry, looked up): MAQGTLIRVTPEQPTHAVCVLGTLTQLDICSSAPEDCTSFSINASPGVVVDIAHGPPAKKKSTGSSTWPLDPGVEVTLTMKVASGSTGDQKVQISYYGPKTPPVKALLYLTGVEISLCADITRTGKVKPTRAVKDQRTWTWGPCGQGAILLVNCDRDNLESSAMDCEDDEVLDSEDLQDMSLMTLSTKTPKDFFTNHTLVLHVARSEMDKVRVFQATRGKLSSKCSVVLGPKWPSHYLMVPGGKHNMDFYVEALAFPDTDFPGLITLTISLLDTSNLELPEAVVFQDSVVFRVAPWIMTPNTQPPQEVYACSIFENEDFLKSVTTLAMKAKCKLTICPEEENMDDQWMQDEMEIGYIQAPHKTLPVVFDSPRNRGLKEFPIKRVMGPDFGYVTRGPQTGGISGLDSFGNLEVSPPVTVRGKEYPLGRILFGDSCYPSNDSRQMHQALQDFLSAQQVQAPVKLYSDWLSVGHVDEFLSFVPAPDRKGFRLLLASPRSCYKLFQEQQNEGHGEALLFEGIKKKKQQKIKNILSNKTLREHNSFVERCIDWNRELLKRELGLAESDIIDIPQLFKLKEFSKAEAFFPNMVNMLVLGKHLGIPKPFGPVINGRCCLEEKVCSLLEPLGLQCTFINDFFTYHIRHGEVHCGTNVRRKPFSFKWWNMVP
Apaf-1 inh: human Apaf-1 inhibition. 330,000 compounds, 0.71% hits. inhibition, % at 20 µM. reconstituted apoptosome caspase-3 activity, DEVD-Rh110 fluorescence. O14727. AID 489030; active means inhibition of at least 40% at 20 µM;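 further: plate controls were DMSO wells for no effect and DEVD-CHO caspase inhibitor wells for full effect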
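Material: reconstituted apoptosome with Apaf-1, cytochrome c, caspase-9, procaspase-3, dATP; medium: pH 7.5 Hepes buffer with CHAPS, BSA, DTT; also added: cytochrome c and DEVD-Rh110 substrate; timing: 30 min plus 50 min, RT; signal: Rh110 fluorescence intensity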
GSTO1 inh: GSTO1 inhibition, counter-screen for RBBP9 inhibitors; recombinant GSTO1, activity-based probe fluorescence polarization; inhibition, % at 5.96 µM; 300,000 compounds, 1.1% hits; AID 1974;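 active means inhibition above the campaign mean inhibition plus 3 SD, cut at about 35% in these data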;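 further: 0% = GSTO1-1 with DMSO and 100% = wells lacking GSTO1-1 enzyme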
TDP2 inh conf: confirmation of human TDP2 inhibitors; inhibition, % at 12.8 µM; shares compounds with TDP2 inh; AID 743263; 1,100 compounds, 22% hits; recombinant human TDP2, absorbance read-out; in the data active means inhibition above about 25%;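 further: 0% = vehicle with enzyme and 100% = no enzyme buffer only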
An asterisk follows results filed as active; . = not tested or not shown. This is a sample that favours compounds with a hit; in the whole collection about 1.8% have one here.

SMILES	TDP2 inh	Fh CTSL1 inh	PAD4 FP inh	Apaf-1 inh	GSTO1 inh	TDP2 inh conf
COc1cc(OC)c(OC)cc1CN1CCN(Cc2ccc(SC)cc2)CC1	25*	3	-7	-8	-1	-1
C#CCOCCOCCOCCNc1nc(N2CCN(C(=O)[C@H]([C@@H](C)CC)n3cc(CCCCN)nn3)CC2)nc(N2CCN(C(=O)[C@H](Cc3ccc(O)cc3)n3cc(CCO)nn3)CC2)n1	-1	.	.	.	.	.
Nc1c(C(=O)OCC(=O)NCc2ccccc2)[nH]c(=O)[nH]c1=O	49*	5	-11	-4	19	-3
O=[N+]([O-])c1ccc(Oc2ccc(-c3nnco3)cc2)c(Cl)c1	47*	8	0	14	-2	4
O=C1[C@H]2[C@@H](c3ccc(F)cc3)N3C(=O)N(c4ccccc4)C(=O)[C@@]3(Cc3ccccc3)[C@H]2C(=O)N1C1CCCCC1	-6	-5	-4	23	0	.
CCN(CC(=O)Nc1ccc(NC(C)=O)cc1)C(=O)c1ccc(N2CCC(C)CC2)c([N+](=O)[O-])c1	7	.	1	11	.	.
COc1ccc(N2C(=O)c3ccccc3C2O)cc1 (stereo not given)	-7	2	1	9	4	.
O=c1c2ccccc2n(Cc2ccccc2)n1[C@@H](Cc1ccccc1)Cn1cc(C2CCCC2)nn1	1	.	.	.	.	.
COc1ccc(C2=NN(C(=O)CCC(=O)O)C(c3ccc(OC)c(OC)c3)C2)cc1 (stereo not given)	25*	4	-1	-2	1	8
COc1ccccc1Cc1c(-c2ccc(OC)c(OC)c2)nc2cc(C)c(Br)c(C)n12	33*	.	.	.	.	2
Cc1nnc(SCC(=O)N(C)Cc2ccccc2)[nH]c1=O	43*	7	4	1	10	-5
Cc1ccc(/C=C/C(=O)Nc2nccs2)o1	26*	3	-6	1	2	1
Cc1[nH]n(-c2ccccc2)c(=O)c1/C=N/N1C(=O)c2cccc3cccc(c23)C1=O	31*	-1	-14	0	5	7
Cc1cccc(-n2c3nc(=O)[nH]c(=O)c-3cc3c(C)nn(-c4ccccc4)c32)c1C	12	3	-1	-6	-1	.
Cc1ccc(C2C(C#N)=C(N)Oc3n[nH]c(-c4cccs4)c32)s1 (stereo not given)	34*	2	9	15	17	0
CC(C)c1ccc(NC(=O)/C(C#N)=C/c2ccncc2)cc1	24*	1	3	5	-1	5
Cc1[nH]c(C)c(S(=O)(=O)N(C)Cc2ccccc2)c1C(=O)N1CCCC1	28*	-2	1	2	0	-4
COc1ccc(CC(=O)N2CCN(C(=O)c3ccc4nc(C)n(C5CCCC5)c4c3)CC2)cc1	3	.	.	.	.	.
CN(C)CCNc1ccc2ncn3c4ccc(O)cc4c(=O)c1c23	31*	.	.	.	.	10
C[C@H]1CCC[C@H](O)CC(=O)c2c(O)cc(O)cc2CC(=O)O1	0	.	.	.	.	.
O=S1(=O)c2ccc(Br)cc2OC[C@@H](Cc2ccccc2)N1Cc1cn(CCC2OCCCO2)nn1	8	.	.	.	.	.
Oc1c(Br)cc(/C=N/n2c(-c3ccccc3)n[nH]c2=S)cc1Br	6	.	.	-6	.	.
CC(=O)NCc1ccc(OCCCN2CCC(C(O)(c3ccccc3)c3ccccc3)CC2)cc1	3	.	.	.	.	.
CCS(=O)(=O)Nc1ccc2c(c1)C(=O)N(C)[C@@H]1CC[C@H](CC(=O)N[C@@H]3CCN(Cc4ccccc4)C3)O[C@H]1CO2	3	.	.	.	.	.
COC(=O)C1=C(C)N(Cc2cccc(C(F)(F)F)c2)C(=NCC2CC2)NC1c1ccccc1C(F)(F)F (stereo not given)	-2	.	.	.	.	.
SMILES	TDP2 inh	Fh CTSL1 inh	PAD4 FP inh	Apaf-1 inh	GSTO1 inh	TDP2 inh conf
CCOC(=O)C(Cc1ccccc1)CP(=O)(OC)[C@@H](C)NC(=O)OCc1ccccc1 (stereo not given in full)	8	.	.	.	.	.
Cc1cc(-c2ccccc2)nc2oc(C(=O)NN)c(N)c12	30*	8	-9	29	2	6
COc1cc2[nH]c(Cl)c([N+](=O)[O-])c2cc1OC	40*	3	-13	-10	20	3
Cc1ccc(C)c(-n2c3nc(=O)[nH]c(=O)c-3cc3cc([N+](=O)[O-])ccc32)c1	52*	7	3	.	-10	40*
CCC[C@H]1[C@@H](OC(=O)NC(CC)CC)CC[C@@]23CCCN2C(=O)CCC[C@@H]13	2	.	.	.	.	.
O=C1NC(=O)C(=Cc2ccccc2[N+](=O)[O-])S1	25*	.	.	.	.	44*
Cc1nonc1NC(=O)CSc1nc(CCC2CCCC2)nc2ccccc12	25*	-7	0	6	-25	0
COc1ccc(C)cc1NC(=S)NN1CCN(C)CC1	29*	-4	-3	-5	1	1
COc1cc(/C=C(\C#N)c2nc(-c3cc4ccccc4oc3=O)cs2)ccc1O	-6	1	-3	17	1	.
O=C(COC(=O)c1ccc([N+](=O)[O-])s1)Nc1ccc(F)cc1	47*	.	-1	38	.	31*
CCOc1ccc2c(c1)C(C)=CC(C)(C)N2	26*	.	-7	6	.	-2
COc1ccc(-c2sc3cc4c(cc3c2C#Cc2cncn2C)OCO4)cc1	13	.	-1	16	.	.
CC1CN(c2ccc([N+](=O)[O-])c(NCCOc3ccc(Cl)cc3)c2)CC(C)N1 (stereo not given)	-10	.	.	27	.	.
COc1ccc(CCNC(=O)c2ccccc2)cc1	70*	-2	-7	11	3	2
O=C(CCn1nnc(-c2cccs2)n1)N1CCCCC1	9	.	.	.	.	.
OC(COC(c1ccccc1)c1ccccc1)CN1CCCCC1 (stereo not given)	1	11	3	2	3	.
O=C(NCCCO)c1ccc2nc(-c3ccco3)c(-c3ccco3)nc2c1	40*	.	.	.	.	31*
Cc1cccc(-n2c3nc(=O)[nH]c(=O)c-3cc3cc([N+](=O)[O-])ccc32)c1	54*	7	1	.	-14	47*
